Measurements from paper PMC2677188 (ACS chemical biology, 2009).
Values joined by “and” are separate entries in the source; they are usually repeats but may differ in a detail not shown here. Equal values may be shown once. Read-outs that look alike come from different tables or passages of the source.

Tests used:
mTAAR1(Y4.56F) = mTAAR1(Y4.56F) (Mus musculus, UniProt Q923Y8, Y153F); test: cAMP agonist activity assay, mTAAR1; type: cell-based; conditions: for increase in potency versus wild type: mTAAR1(Y4.56F)
Summary of the method: (§1)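 Site-directed TAAR1 mutants were stably expressed in HEK293 cells (transfected, selected with G418). cAMP was measured with a HitHunter cAMP XS kit over concentration-response curves. Responses were expressed relative to the reference agonist at 10 μM (set as 100%). EC50 and Emax were obtained by curve fitting, averaged over N independent triplicate experiments, with SEM.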

[1] = target: T1, mTAAR1 (wild type mouse TAAR1) (Mus musculus, UniProt Q923Y8); conditions: wild type receptors; cited from earlier work
rTAAR1(A5.42I) = rTAAR1(A5.42I) (Rattus norvegicus, UniProt Q923Y9, A193I); test: cAMP agonist activity assay, rTAAR1; type: cell-based; conditions: for decrease in potency versus wild type: rTAAR1(A5.42I)
Summary of the method: as §1

mTAAR1(Y7.39N) = mTAAR1(Y7.39N) (Mus musculus, UniProt Q923Y8, Y287N); test: cAMP agonist activity assay, mTAAR1; type: cell-based
[2] = target: T1, mTAAR1 (wild type mouse TAAR1); test: In vitro cAMP agonist activity assay, wild type mTAAR1; type: cell-based
mTAAR1(T6.55M) = mTAAR1(T6.55M) (Mus musculus, UniProt Q923Y8, T268M); test: cAMP agonist activity assay, mTAAR1; type: cell-based
rTAAR1(M6.55T) = rTAAR1(M6.55T) (Rattus norvegicus, UniProt Q923Y9, M268T); test: cAMP agonist activity assay, rTAAR1; type: cell-based
rTAAR1(N7.39Y) = rTAAR1(N7.39Y) (Rattus norvegicus, UniProt Q923Y9, N287Y); test: cAMP agonist activity assay, rTAAR1; type: cell-based
rTAAR1(A5.42T) = rTAAR1(A5.42T) (Rattus norvegicus, UniProt Q923Y9, A193T); test: cAMP agonist activity assay, rTAAR1; type: cell-based
Summary of the method: as §1

[3] = target: rTAAR1 (wild type rat TAAR1) (Rattus norvegicus, UniProt Q923Y9); test: In vitro cAMP agonist activity assay; type: cell-based
rTAAR1(M6.55T/N7.39Y) = rTAAR1(M6.55T/N7.39Y) (Rattus norvegicus, UniProt Q923Y9, M268T/N287Y); test: cAMP agonist activity assay, rTAAR1; type: cell-based
rTAAR1(A5.42L) = rTAAR1(A5.42L) (Rattus norvegicus, UniProt Q923Y9, A193L); test: cAMP agonist activity assay, rTAAR1; type: cell-based; conditions: for decrease in potency versus wild type: rTAAR1(A5.42L)
Summary of the method: as §1

mTAAR1(T6.55M/Y7.39N) = mTAAR1(T6.55M/Y7.39N) (Mus musculus, UniProt Q923Y8, T268M/Y287N); test: cAMP agonist activity assay, mTAAR1; type: cell-based
rTAAR1(F4.56Y) = rTAAR1(F4.56Y) (Rattus norvegicus, UniProt Q923Y9, F153Y); test: cAMP agonist activity assay, rTAAR1; type: cell-based
Summary of the method: as §1

T1 sequence (Q923Y8 whole entry): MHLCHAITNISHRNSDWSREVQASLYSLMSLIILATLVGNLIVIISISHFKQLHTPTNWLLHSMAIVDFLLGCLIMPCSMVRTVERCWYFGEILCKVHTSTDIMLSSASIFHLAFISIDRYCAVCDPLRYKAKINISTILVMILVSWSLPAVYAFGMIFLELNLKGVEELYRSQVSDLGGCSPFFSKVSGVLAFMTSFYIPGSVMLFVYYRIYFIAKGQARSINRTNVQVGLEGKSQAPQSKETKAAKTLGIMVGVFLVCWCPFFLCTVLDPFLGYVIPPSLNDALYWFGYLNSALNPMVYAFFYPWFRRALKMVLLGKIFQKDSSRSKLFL
Sequence of rTAAR1 (wild type rat TAAR1) (Q923Y9 whole entry): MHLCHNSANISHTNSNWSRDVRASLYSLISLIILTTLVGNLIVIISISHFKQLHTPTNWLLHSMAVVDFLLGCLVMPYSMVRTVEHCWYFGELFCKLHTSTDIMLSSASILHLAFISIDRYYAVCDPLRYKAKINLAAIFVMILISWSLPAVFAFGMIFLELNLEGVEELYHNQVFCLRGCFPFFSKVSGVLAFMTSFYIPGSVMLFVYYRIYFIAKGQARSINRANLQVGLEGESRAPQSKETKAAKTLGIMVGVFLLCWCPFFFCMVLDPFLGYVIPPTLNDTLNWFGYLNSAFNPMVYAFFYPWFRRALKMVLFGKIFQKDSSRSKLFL
Sequence of mTAAR1(Y4.56F) (Q923Y8 whole entry Y153F): as the sequence (Q923Y8 whole entry) above, with Y153F counted along it
Sequence of rTAAR1(A5.42L) (Q923Y9 whole entry A193L): as the sequence (Q923Y9 whole entry) above, with A193L counted along it
Sequence of rTAAR1(A5.42T) (Q923Y9 whole entry A193T): as the sequence (Q923Y9 whole entry) above, with A193T counted along it
Sequence of rTAAR1(A5.42I) (Q923Y9 whole entry A193I): as the sequence (Q923Y9 whole entry) above, with A193I counted along it
Sequence of mTAAR1(Y7.39N) (Q923Y8 whole entry Y287N): as the sequence (Q923Y8 whole entry) above, with Y287N counted along it
Sequence of rTAAR1(M6.55T/N7.39Y) (Q923Y9 whole entry M268T/N287Y): as the sequence (Q923Y9 whole entry) above, with M268T, N287Y counted along it
Sequence of rTAAR1(N7.39Y) (Q923Y9 whole entry N287Y): as the sequence (Q923Y9 whole entry) above, with N287Y counted along it
Sequence of mTAAR1(T6.55M) (Q923Y8 whole entry T268M): as the sequence (Q923Y8 whole entry) above, with T268M counted along it
Sequence of mTAAR1(T6.55M/Y7.39N) (Q923Y8 whole entry T268M/Y287N): as the sequence (Q923Y8 whole entry) above, with T268M, Y287N counted along it
Sequence of rTAAR1(M6.55T) (Q923Y9 whole entry M268T): as the sequence (Q923Y9 whole entry) above, with M268T counted along it
Sequence of rTAAR1(F4.56Y) (Q923Y9 whole entry F153Y): as the sequence (Q923Y9 whole entry) above, with F153Y counted along it

Which results are given for `NCCc1ccc(Oc2ccc(O)cc2)c(I)c1` [Compound 1, 3-Iodothyronamine]?
increase in potency versus wild type (mTAAR1(Y4.56F)): 5 fold; fold less potent for mTAAR1 compared to rTAAR1 [1]: 7 to 10 fold; decrease in potency versus wild type (rTAAR1(A5.42I)): 3 fold; Emax ± SEM (rTAAR1(A5.42I); rTAAR1 A5.42I (Table 3a), relative to 1): 100 ± 0%; EC50 (rTAAR1(A5.42I); read-out: EC50 ± SEM, rTAAR1 A5.42I (Table 3a)): 108 ± 14 nM; EC50 (mTAAR1(Y7.39N); read-out: EC50 ± SEM): 251 ± 43 nM; Emax ± SEM (mTAAR1(Y7.39N); relative to 1): 100 ± 0%; EC50 ([2]; read-out: EC50 ± SEM, wild type mTAAR1, HEK293 cells, cAMP): 314 ± 43 nM; improvement of potency at mTAAR1 on eliminating the β-phenyl ring of 2, 5 and 7 ([2]; wild type mTAAR1): 24- to 32 fold; Emax ± SEM ([2]; wild type mTAAR1, Emax = 100 % is the activity of 1 at 10 mM (so in the source)): 100 ± 0%; EC50 (mTAAR1(T6.55M); read-out: EC50 ± SEM): 1420 ± 592 nM; Emax ± SEM (mTAAR1(T6.55M); relative to 1): 100 ± 0%; EC50 (rTAAR1(M6.55T); read-out: EC50 ± SEM): 129 ± 43 nM; Emax ± SEM (rTAAR1(M6.55T); relative to 1): 100 ±0%; EC50 (rTAAR1(N7.39Y); read-out: EC50 ± SEM): 135 nM; Emax ± SEM (rTAAR1(N7.39Y); relative to 1): 100%; fold less potent versus wild type (rTAAR1(A5.42T); rTAAR1(A5.42T)): 3 fold; Emax ± SEM (rTAAR1(A5.42T); rTAAR1 A5.42T, relative to 1): 100 ± 0%; EC50 (rTAAR1(A5.42T); read-out: EC50 ± SEM, rTAAR1 A5.42T): 88 ± 13 nM; EC50 ([3]; read-out: EC50 ± SEM, wild type rTAAR1, HEK293 cells, cAMP): 33 ± 3 nM; Emax ± SEM ([3]; wild type rTAAR1, Emax = 100 % is the activity of 1 at 10 mM (so in the source)): 100± 0%; rTAAR1 selectivity: fold more potent for rTAAR1 compared to mTAAR1 ([3]; wild type receptors): ~ 10 fold and 7–10 fold; EC50 (rTAAR1(M6.55T/N7.39Y); read-out: EC50 ± SEM): 90 nM; Emax ± SEM (rTAAR1(M6.55T/N7.39Y); relative to 1): 100%; decrease in potency versus wild type (rTAAR1(A5.42L)): 2 fold; Emax ± SEM (rTAAR1(A5.42L); rTAAR1 A5.42L (Table 3a), relative to 1): 100 ± 0%; EC50 (rTAAR1(A5.42L); read-out: EC50 ± SEM, rTAAR1 A5.42L (Table 3a)): 58 ± 16 nM; EC50 (mTAAR1(T6.55M/Y7.39N); read-out: EC50 ± SEM): 208 ± 60 nM; Emax ± SEM (mTAAR1(T6.55M/Y7.39N); relative to 1): 100 ± 0%

Which EC50 (mTAAR1(Y4.56F)) does the source give for `NCCc1ccc(O)cc1` [Tyramine, tyramine] here?
Its EC50 is 40 ± 13 nM.

And the “increase in potency versus wild type” value (mTAAR1(Y4.56F))?
Its value is 7 fold.

And the Emax (mTAAR1(Y4.56F); read-out: Emax ± SEM)?
The Emax was 118 ± 8%.

What about the “fold less potent for mTAAR1 compared to rTAAR1” value [1] of the same compound?
The value was 7 to 10 fold.

What about the EC50 (rTAAR1(F4.56Y)) of the same compound?
Its EC50 is 54 ± 11 nM.

And the Emax (rTAAR1(F4.56Y); read-out: Emax ± SEM)?
Its Emax is 108 ± 6%.

And the EC50 (rTAAR1(A5.42I))?
The EC50 was > 10000 nM.

What about the “decrease in potency versus wild type” value (rTAAR1(A5.42I)) of the same compound?
Its value is 154 fold.

And the Emax (rTAAR1(A5.42I); read-out: Emax ± SEM)?
The Emax was 49 ± 7%.

And the EC50 [2]?
The EC50 was 271 ± 52 nM.

What about the Emax ([2]; read-out: Emax ± SEM) of the same compound?
The Emax was 110 ± 2%.

What about the EC50 (rTAAR1(A5.42T)) of the same compound?
The EC50 was > 10000 nM.

What about the “fold less potent versus wild type” value (rTAAR1(A5.42T); rTAAR1(A5.42T)) of the same compound?
The value was 154 fold.

What about the “less efficacious than wild type” value (rTAAR1(A5.42T); rTAAR1(A5.42T)) of the same compound?
The value was 50%.

And the Emax (rTAAR1(A5.42T); read-out: Emax ± SEM)?
Its Emax is 69 ± 5%.

And the EC50 [3]?
Its EC50 is 65 ± 1 nM.

And the Emax ([3]; read-out: Emax ± SEM)?
The Emax was 119 ± 7%.

What about the EC50 (rTAAR1(A5.42L)) of the same compound?
The EC50 was ~2000 nM.

What about the “decrease in potency versus wild type” value (rTAAR1(A5.42L)) of the same compound?
Its value is 31 fold.

What about the Emax (rTAAR1(A5.42L); read-out: Emax ± SEM) of the same compound?
The Emax was 102 ± 18%.
